# Measurements as given in ChEMBL document CHEMBL5303300, “EUbOPEN Chemogenomics Library - Multiplex” (2023).
# Values joined by “and” are separate entries in the source; they are usually repeats but may differ in a detail not shown here. Equal entries are not always repeated.
# Test system: U2OS
# Assay: Multiplex assay against U2OS
# Format: toxicity, cell-based
# Details: human, number of replicates 2
# Procedure, shortened: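 Values for tubulin, mitochondrial-mass and membrane-permeability phenotypes are per cents of cells with healthy nuclei. These cells were identified by CellPathfinder machine-learning gating of live cells that had been stained at seeding with Hoechst33342, BioTracker Green Microtubule Cytoskeleton Dye, MitoTracker Red and Annexin V Alexa Fluor 680 and imaged on a CQ1 microscope at 37°C and 5% CO2 after compound addition. The gating first set Hoechst high-intensity objects apart from normal cells, then split normal cells into healthy, pyknosed or fragmented nuclei, and pyknosed cells into mitotic or apoptotic.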
# [1] = 12 h, 1 µM, compound concentration 1 uM
# [2] = 12 h, 10 µM, compound concentration 10 uM
# [3] = 24 h, 1 µM, compound concentration 1 uM
# [4] = 24 h, 10 µM, compound concentration 10 uM
# [5] = 48 h, 1 µM, compound concentration 1 uM
# [6] = 48 h, 10 µM, compound concentration 10 uM
smiles,measurement,setting,value
Cl.Clc1ccc2nsnc2c1NC1=NCCN1 [TIZANIDINE HYDROCHLORIDE],Population Apoptotic (%),[1],50% and 55%
same,Population Fragmented Nuclei (%),[1],14% and 4%
same,Population Healthy Nuclei (%),[1],75% and 86%
same,Population Hoechst High Intensity Objects (%),[1],0%
same,Population Membrane Permeable-Phenotype (%),[1],0% and 1%
same,Population Mitochondria Different-Phenotype (%),[1],3% and 0%
same,Population Mitotic Cells (%),[1],50% and 44%
same,Population Normal (%),[1],100%
same,Population Pyknosed Nuclei (%),[1],9%
same,Population Tubulin-Different-Phenotype (%),[1],100% and 96%
same,Population Fragmented Nuclei (%),[2],7% and 4%
same,Population Healthy Nuclei (%),[2],89% and 87%
same,Population Hoechst High Intensity Objects (%),[2],0%
same,Population Membrane Permeable-Phenotype (%),[2],2% and 0%
same,Population Mitochondria Different-Phenotype (%),[2],0%
same,Population Normal (%),[2],100%
same,Population Pyknosed Nuclei (%),[2],2% and 8%
same,Population Tubulin-Different-Phenotype (%),[2],68% and 97%
same,Population Apoptotic (%),[3],100% and 58%
same,Population Fragmented Nuclei (%),[3],8% and 3%
same,Population Healthy Nuclei (%),[3],85% and 89%
same,Population Hoechst High Intensity Objects (%),[3],1% and 0%
same,Population Membrane Permeable-Phenotype (%),[3],1%
same,Population Mitochondria Different-Phenotype (%),[3],0% and 1%
same,Population Normal (%),[3],98% and 100%
same,Population Pyknosed Nuclei (%),[3],6% and 7%
same,Population Tubulin-Different-Phenotype (%),[3],100% and 95%
same,Population Fragmented Nuclei (%),[4],10% and 2%
same,Population Healthy Nuclei (%),[4],89% and 92%
same,Population Hoechst High Intensity Objects (%),[4],0%
same,Population Membrane Permeable-Phenotype (%),[4],0% and 1%
same,Population Mitochondria Different-Phenotype (%),[4],0%
same,Population Normal (%),[4],100%
same,Population Pyknosed Nuclei (%),[4],0% and 5%
same,Population Tubulin-Different-Phenotype (%),[4],77% and 96%
same,Population Apoptotic (%),[5],40%
same,Population Fragmented Nuclei (%),[5],11%
same,Population Healthy Nuclei (%),[5],78%
same,Population Hoechst High Intensity Objects (%),[5],1%
same,Population Membrane Permeable-Phenotype (%),[5],3%
same,Population Mitochondria Different-Phenotype (%),[5],0%
same,Population Mitotic Cells (%),[5],60%
same,Population Normal (%),[5],98%
same,Population Pyknosed Nuclei (%),[5],10%
same,Population Tubulin-Different-Phenotype (%),[5],97%
same,Total Cell Count,[5],99
same,Population Apoptotic (%),[6],88% and 38%
same,Population Fragmented Nuclei (%),[6],4% and 2%
same,Population Healthy Nuclei (%),[6],84% and 92%
same,Population Hoechst High Intensity Objects (%),[6],0%
same,Population Membrane Permeable-Phenotype (%),[6],2% and 0%
same,Population Mitochondria Different-Phenotype (%),[6],0%
same,Population Normal (%),[6],100%
same,Population Pyknosed Nuclei (%),[6],10% and 4%
same,Population Tubulin-Different-Phenotype (%),[6],72% and 99%
CCN(CC)C/C=C/C(=O)Nc1cc2c(Nc3ccc(F)c(Cl)c3)ncnc2cc1OCC1CC1,Population Apoptotic (%),[1],100% and 80%
same,Population Healthy Nuclei (%),[1],61% and 76%
same,Population Hoechst High Intensity Objects (%),[1],0%
same,Population Membrane Permeable-Phenotype (%),[1],4% and 13%
same,Population Mitochondria Different-Phenotype (%),[1],29% and 21%
same,Population Mitotic Cells (%),[1],0% and 20%
same,Population Normal (%),[1],100%
same,Population Pyknosed Nuclei (%),[1],17% and 16%
same,Population Tubulin-Different-Phenotype (%),[1],58% and 49%
same,Population Apoptotic (%),[2],80% and 91%
same,Population Fragmented Nuclei (%),[2],27% and 10%
same,Population Healthy Nuclei (%),[2],25% and 48%
same,Population Hoechst High Intensity Objects (%),[2],0% and 1%
same,Population Membrane Permeable-Phenotype (%),[2],45% and 31%
same,Population Mitochondria Different-Phenotype (%),[2],45% and 57%
same,Population Mitotic Cells (%),[2],20% and 8%
same,Population Normal (%),[2],100% and 98%
same,Population Pyknosed Nuclei (%),[2],46% and 40%
same,Population Tubulin-Different-Phenotype (%),[2],90% and 95%
same,Population Apoptotic (%),[3],88% and 82%
same,Population Healthy Nuclei (%),[3],58% and 73%
same,Population Hoechst High Intensity Objects (%),[3],0%
same,Population Membrane Permeable-Phenotype (%),[3],10% and 15%
same,Population Mitochondria Different-Phenotype (%),[3],44% and 39%
same,Population Mitotic Cells (%),[3],11% and 17%
same,Population Normal (%),[3],100% and 99%
same,Population Pyknosed Nuclei (%),[3],18% and 23%
same,Population Tubulin-Different-Phenotype (%),[3],51% and 48%
same,Population Apoptotic (%),[4],93%
same,Population Healthy Nuclei (%),[4],11% and 1%
same,Population Hoechst High Intensity Objects (%),[4],1%
same,Population Mitotic Cells (%),[4],6%
same,Population Normal (%),[4],98%
same,Population Pyknosed Nuclei (%),[4],78% and 56%
same,Population Tubulin-Different-Phenotype (%),[4],93% and 100%
same,Total Cell Count,[4],133 and 52
same,Population Apoptotic (%),[5],84% and 98%
same,Population Healthy Nuclei (%),[5],52% and 71%
same,Population Hoechst High Intensity Objects (%),[5],1% and 0%
same,Population Membrane Permeable-Phenotype (%),[5],10% and 12%
same,Population Mitochondria Different-Phenotype (%),[5],34% and 30%
same,Population Normal (%),[5],98% and 100%
same,Population Pyknosed Nuclei (%),[5],23% and 22%
same,Population Tubulin-Different-Phenotype (%),[5],37% and 42%
same,Population Apoptotic (%),[6],100% and 98%
same,Population Healthy Nuclei (%),[6],1% and 7%
same,Population Hoechst High Intensity Objects (%),[6],0%
same,Population Membrane Permeable-Phenotype (%),[6],100% and 88%
same,Population Mitochondria Different-Phenotype (%),[6],100% and 88%
same,Population Mitotic Cells (%),[6],0% and 1%
same,Population Normal (%),[6],100% and 99%
same,Population Pyknosed Nuclei (%),[6],46% and 87%
same,Population Tubulin-Different-Phenotype (%),[6],100%
same,Total Cell Count,[6],56 and 120
COc1ccc(CC[C@@H](OC(=O)[C@@H]2CCCCN2C(=O)[C@H](c2cc(OC)c(OC)c(OC)c2)C2CCCCC2)c2cccc(OCCN3CCOCC3)c2)cc1OC,Population Apoptotic (%),[1],66% and 51%
same,Population Fragmented Nuclei (%),[1],10% and 3%
same,Population Healthy Nuclei (%),[1],64% and 82%
same,Population Hoechst High Intensity Objects (%),[1],0%
same,Population Membrane Permeable-Phenotype (%),[1],33% and 21%
same,Population Mitochondria Different-Phenotype (%),[1],16% and 37%
same,Population Mitotic Cells (%),[1],33% and 48%
same,Population Normal (%),[1],100% and 99%
same,Population Pyknosed Nuclei (%),[1],24% and 13%
same,Population Tubulin-Different-Phenotype (%),[1],45% and 43%
same,Population Apoptotic (%),[2],100% and 70%
same,Population Healthy Nuclei (%),[2],56% and 81%
same,Population Hoechst High Intensity Objects (%),[2],2% and 0%
same,Population Membrane Permeable-Phenotype (%),[2],82% and 57%
same,Population Mitochondria Different-Phenotype (%),[2],47% and 40%
same,Population Normal (%),[2],97% and 99%
same,Population Pyknosed Nuclei (%),[2],14%
same,Population Tubulin-Different-Phenotype (%),[2],100% and 98%
same,Population Apoptotic (%),[3],60% and 75%
same,Population Fragmented Nuclei (%),[3],11% and 3%
same,Population Healthy Nuclei (%),[3],65% and 77%
same,Population Hoechst High Intensity Objects (%),[3],0%
same,Population Membrane Permeable-Phenotype (%),[3],21% and 18%
same,Population Mitotic Cells (%),[3],40% and 24%
same,Population Normal (%),[3],100%
same,Population Pyknosed Nuclei (%),[3],23% and 18%
same,Population Tubulin-Different-Phenotype (%),[3],28% and 35%
same,Population Apoptotic (%),[4],73% and 96%
same,Population Fragmented Nuclei (%),[4],22% and 9%
same,Population Healthy Nuclei (%),[4],43% and 67%
same,Population Hoechst High Intensity Objects (%),[4],0%
same,Population Membrane Permeable-Phenotype (%),[4],89% and 86%
same,Population Mitochondria Different-Phenotype (%),[4],42% and 39%
same,Population Normal (%),[4],100% and 99%
same,Population Pyknosed Nuclei (%),[4],34% and 23%
same,Population Tubulin-Different-Phenotype (%),[4],100% and 99%
same,Population Apoptotic (%),[5],57% and 87%
same,Population Fragmented Nuclei (%),[5],10% and 3%
same,Population Healthy Nuclei (%),[5],55% and 75%
same,Population Hoechst High Intensity Objects (%),[5],0%
same,Population Membrane Permeable-Phenotype (%),[5],9% and 12%
same,Population Mitochondria Different-Phenotype (%),[5],15% and 37%
same,Population Normal (%),[5],100% and 99%
same,Population Pyknosed Nuclei (%),[5],35% and 21%
same,Population Tubulin-Different-Phenotype (%),[5],24% and 37%
same,Population Apoptotic (%),[6],96% and 91%
same,Population Fragmented Nuclei (%),[6],22% and 10%
same,Population Healthy Nuclei (%),[6],25% and 51%
same,Population Hoechst High Intensity Objects (%),[6],4% and 1%
same,Population Membrane Permeable-Phenotype (%),[6],91%
same,Population Mitochondria Different-Phenotype (%),[6],33% and 42%
same,Population Mitotic Cells (%),[6],4% and 8%
same,Population Normal (%),[6],96% and 98%
same,Population Pyknosed Nuclei (%),[6],52% and 37%
same,Population Tubulin-Different-Phenotype (%),[6],100%
